For eight molecules, Activity and Time results are on record in ChEMBL document CHEMBL1137729, “Synthesis, evaluation and 3D QSAR analysis of novel estradiol-RGD octapeptide conjugates with oral anti-osteoporosis activity” (Eur J Med Chem, 2009).

Residues, ends and D or L forms follow the SMILES beside them. *: point of attachment. Succinyl(O17-estradiol) = C[C@]12CC[C@@H]3c4ccc(O)cc4CC[C@H]3[C@@H]1CC[C@@H]2OC(=O)CCC(=O)*; Acetyl(estradiol-3-yloxy) = C[C@]12CC[C@@H]3c4ccc(OCC(=O)*)cc4CC[C@H]3[C@@H]1CC[C@@H]2O

Data set [1] deals with Mus musculus. Kind of data set: Antiosteoporosis activity in ovariectomized ICR mouse assessed as phosphorous level in serum at 110.3 nmol/kg, po treated for 4 weeks measured after 1 day of last treatment by molybdenum blue method. The format is functional. The method, boiled down:
(§1)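 Ovariectomized female mice dosed orally with 110.3 nmol/kg in 0.5% carboxymethylcellulose once daily for 4 weeks, starting day 5 after surgery. Blood taken from the orbit the day after the last dose, stood 30 min, centrifuged 3000g for 20 min, serum stored at −20 °C. Calcium read by o-methylphenolphthalein complexone; phosphorus by molybdenum blue.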

For data set [2], the system named is Mus musculus. The experiment in a line: Toxicity in ovariectomized ICR mouse assessed as effect on tail bleeding time at 110.3 nmol/kg, po treated for 4 weeks measured after 90 mins of last treatment. The data set is classed as organism-based. As to conditions: in vivo, 1.5 h. An outline of the steps: (§2)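 OVX mice received 110.3 nmol/kg orally in 0.5% carboxymethylcellulose daily for 4 weeks. At 30 and 90 min after the last dose, a 2 mm tail cut was made with the mouse in a tube holder; blood was blotted every 30 s until bleeding stopped, and the time was recorded as bleeding time.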

Data set [3] deals with Mus musculus. The experiment in a line: Antiosteoporosis activity in ovariectomized ICR mouse assessed as calcium level in serum at 110.3 nmol/kg, po treated for 4 weeks measured after 1 day of last treatment by o-methyl-phenolphthalein method. The data set is classed as functional. The method, boiled down:
as §1

The subject of data set [4] is Mus musculus. The experiment in a line: Toxicity in ovariectomized ICR mouse assessed as lung weight at 110.3 nmol/kg, po treated for 4 weeks measured after 1 day of last treatment. The format is organism-based. The following applies: in vivo, 24 h. The method, boiled down:
(§3)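 OVX mice dosed orally once daily with 110.3 nmol/kg in 0.5% carboxymethylcellulose for 4 weeks. The day after the last dose, mice were anesthetized with pentobarbital (40.0 mg/kg ip) and killed; uteri, lungs, livers and spleens were removed and weighed directly and their morphology noted.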

The test system of data set [5] is Mus musculus. The experiment in a line: Toxicity in ovariectomized ICR mouse assessed as kidney weight at 110.3 nmol/kg, po treated for 4 weeks measured after 1 day of last treatment. As to conditions: in vivo, 24 h. The data set is classed as organism-based.
For data set [6], the system named is Mus musculus. The experiment in a line: Antiosteoporosis activity in ovariectomized ICR mouse assessed as phosphorous content in femur at 110.3 nmol/kg, po treated for 4 weeks measured after 1 day of last treatment by molybdenum blue method. The format is functional.
Data set [7] deals with Mus musculus. Kind of data set: Antiosteoporosis activity in ovariectomized ICR mouse assessed as weight of dry femur at 110.3 nmol/kg, po treated for 4 weeks measured after 1 day of last treatment. The format is functional. The method, boiled down: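 Left femur taken the day after the last dose, cleaned of muscle, length measured, defatted in chloroform–methanol (2:1, 2×3 h), dried 120 °C 6 h and weighed, ashed 800 °C 8 h and weighed. Mineral content = ash/dry weight; femur ash dissolved in 6 N HCl, diluted, calcium by o-methylphenolphthalein complexone. n = 12.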

Data set [8] relates to Mus musculus. The experiment in a line: Antiosteoporosis activity in ovariectomized ICR mouse assessed as length of femur at 110.3 nmol/kg, po treated for 4 weeks measured after 1 day of last treatment. The data set is classed as functional. The method, boiled down: (§4)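 Female mice, ovariectomized (sham: laparotomy only); from day 5 post-surgery dosed orally once daily with 110.3 nmol/kg in 0.2 ml 0.5% carboxymethylcellulose for 4 weeks (vehicle to OVX/sham). Left femur taken the day after the last dose, cleaned of muscle, length measured, defatted in chloroform–methanol (2:1, 2×3 h), dried 120 °C 6 h and weighed, ashed 800 °C 8 h and weighed. Mineral content = ash/dry weight; femur ash dissolved in 6 N HCl, diluted, calcium by o-methylphenolphthalein complexone. n = 12.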

Data set [9] relates to Mus musculus. The experiment in a line: Antiosteoporosis activity in ovariectomized ICR mouse assessed as weight of femur ash at 110.3 nmol/kg, po treated for 4 weeks measured after 1 day of last treatment. The data set is classed as functional. An outline of the steps:
as §4

The test system of data set [10] is Mus musculus. Kind of data set: Toxicity in ovariectomized ICR mouse assessed as effect on tail bleeding time at 110.3 nmol/kg, po treated for 4 weeks measured after 30 mins of last treatment. The format is organism-based. The following applies: in vivo, 0.5 h. An outline of the steps:
as §2

Data set [11] concerns Mus musculus. Kind of data set: Toxicity in ovariectomized ICR mouse assessed as spleen weight at 110.3 nmol/kg, po treated for 4 weeks measured after 1 day of last treatment. The format is organism-based. The following applies: in vivo, 24 h. The method, boiled down:
as §3

Data set [12] concerns Mus musculus. Kind of data set: Antiosteoporosis activity in ovariectomized ICR mouse assessed as calcium content in femur at 110.3 nmol/kg, po treated for 4 weeks measured after 1 day of last treatment by o-methyl-phenolphthalein. The data set is classed as functional. An outline of the steps: as §4
The subject of data set [13] is Mus musculus. Kind of data set: Toxicity in ovariectomized ICR mouse assessed as effect on uterine weight at 110.3 nmol/kg, po treated for 4 weeks measured after 1 day of last treatment. The format is organism-based. As to conditions: in vivo, 24 h. An outline of the steps:
as §3

Data set [14] deals with Mus musculus. The experiment in a line: Antiosteoporosis activity in ovariectomized ICR mouse assessed as mineral content in femur at 110.3 nmol/kg, po treated for 4 weeks measured after 1 day of last treatment. The data set is classed as functional. An outline of the steps: as §4
Data set [15] deals with Mus musculus. The experiment in a line: Toxicity in ovariectomized ICR mouse assessed as liver weight at 110.3 nmol/kg, po treated for 4 weeks measured after 1 day of last treatment. The data set is classed as organism-based. As to conditions: in vivo, 24 h. The method, boiled down:
as §3

Take `C[C@]12CC[C@@H]3c4ccc(OCC(=O)N[C@@H](CCCNC(=N)N)C(=O)NCC(=O)N[C@@H](CC(=O)O)C(=O)N[C@@H](Cc5ccccc5)C(=O)O)cc4CC[C@H]3[C@@H]1CC[C@@H]2O` ({Acetyl(estradiol-3-yloxy)}-RGDF-OH): the Activity is reported as 3.19 mM in data set [1]; 3.24 mM in [3]; 0.112 g in data set [4]; 0.159 g in data set [5]; 20.09% in data set [6]; 53.87 mg in [7]. The Activity in [8] is given as 1.669 cm; in data set [9], 33.56 mg; in data set [11], 0.177 g; in data set [12], 57.42%; in [13] it was 0.067 g; in data set [14], 0.596%. Moreover, in [15], the Activity worked out at 1.336 g. For the same molecule, the Time in [2] is 560 s; in data set [10], 557 s.

On to `C[C@]12CC[C@@H]3c4ccc(OCC(=O)N[C@@H](CCCNC(=N)N)C(=O)NCC(=O)N[C@@H](CC(=O)O)C(=O)N[C@@H](Cc5ccccc5)C(=O)N[C@@H](CCCNC(=N)N)C(=O)NCC(=O)N[C@@H](CC(=O)O)C(=O)N[C@@H](Cc5ccccc5)C(=O)O)cc4CC[C@H]3[C@@H]1CC[C@@H]2O` ({Acetyl(estradiol-3-yloxy)}-RGDFRGDF-OH), for which the Activity in [1] is listed as 3.01 mM; in data set [3], 3.05 mM; in data set [4], 0.119 g; in [5], 0.169 g; in [6], 21.33%; in data set [7] it was 56.96 mg. Besides, the Activity in data set [8] is 1.641 cm; in [9], 36.74 mg; in data set [11], 0.131 g; in data set [12] it was 63.92%; in [13] it was 0.061 g; in data set [14], 0.623%. Besides, the Activity in data set [15] was determined as 1.439 g. Further, the values for the Time in [2] and in [10] were 585 s and 592 s, respectively.

For the molecule `C[C@]12CC[C@@H]3c4ccc(OCC(=O)N[C@@H](CCCNC(=N)N)C(=O)NCC(=O)N[C@@H](CC(=O)O)C(=O)N[C@@H](CO)C(=O)O)cc4CC[C@H]3[C@@H]1CC[C@@H]2O` ({Acetyl(estradiol-3-yloxy)}-RGDS-OH), the Activity came out at 2.98 mM in data set [1]; 3.23 mM in data set [3]; 0.128 g in data set [4]; 0.193 g in [5]; 20.24% in data set [6]; 53.89 mg in data set [7]. For the same molecule, the Activity came out at 1.646 cm in [8]; 34.08 mg in data set [9]; 0.142 g in [11]; 58.76% in data set [12]; 0.064 g in [13]; 0.605% in [14]. Moreover, the Activity in data set [15] amounted to 1.492 g. Also, the figures for the Time in data set [2] and in [10] were 577 s and 582 s, respectively.

As for `C[C@]12CC[C@@H]3c4ccc(OCC(=O)N[C@@H](CCCNC(=N)N)C(=O)NCC(=O)N[C@@H](CC(=O)O)C(=O)N[C@@H](CO)C(=O)N[C@@H](CCCNC(=N)N)C(=O)NCC(=O)N[C@@H](CC(=O)O)C(=O)N[C@@H](CO)C(=O)O)cc4CC[C@H]3[C@@H]1CC[C@@H]2O` ({Acetyl(estradiol-3-yloxy)}-RGDSRGDS-OH), the Activity in [1] came to 2.91 mM; in data set [3], 3.01 mM; in data set [4], 0.11 g; in data set [5], 0.17 g; in [6], 21.56%; in data set [7] it was 56.6 mg. For the same molecule, the Activity in data set [8] is on record as 1.657 cm; in data set [9] it was 36.42 mg; in data set [11], 0.133 g; in [12] it was 63.12%; in data set [13], 0.062 g; in data set [14], 0.626%. For the same molecule, in data set [15], the Activity is given as 1.448 g. Also, the Time in data set [2] worked out at 559 s; in data set [10], 564 s.

As for `CC(C)[C@H](NC(=O)[C@H](CC(=O)O)NC(=O)CNC(=O)[C@H](CCCNC(=N)N)NC(=O)COc1ccc2c(c1)CC[C@@H]1[C@@H]2CC[C@]2(C)[C@@H](O)CC[C@@H]12)C(=O)O` ({Acetyl(estradiol-3-yloxy)}-RGDV-OH), the Activity in data set [1] came to 2.99 mM; in data set [3] it was 3.22 mM; in data set [4] it was 0.109 g; in data set [5] it was 0.167 g; in data set [6], 20.24%; in data set [7], 53.97 mg. Besides, the Activity came out at 1.67 cm in data set [8]; 33.99 mg in [9]; 0.133 g in data set [11]; 57.84% in data set [12]; 0.064 g in data set [13]; 0.611% in data set [14]. For the same molecule, the Activity in data set [15] is recorded as 1.4 g. For the same molecule, the figures for the Time in data set [2] and in data set [10] were 577 s and 569 s, respectively.

With `C[C@]12CC[C@@H]3c4ccc(O)cc4CC[C@H]3[C@@H]1CC[C@@H]2OC(=O)CCC(=O)N[C@@H](CCCNC(=N)N)C(=O)NCC(=O)N[C@@H](CC(=O)O)C(=O)N[C@@H](Cc1ccccc1)C(=O)O` ({Succinyl(O17-estradiol)}-RGDF-OH), the Activity is given as 3.01 mM in data set [1]; 3.21 mM in data set [3]; 0.109 g in [4]; 0.16 g in [5]; 20.56% in [6]; 54 mg in data set [7]. Moreover, the Activity in data set [8] was found to be 1.64 cm; in data set [9], 33.87 mg; in [11] it was 0.135 g; in data set [12], 59.36%; in [13], 0.06 g; in data set [14], 0.605%. Besides, the Activity in data set [15] came to 1.266 g. Besides, the results for the Time in data set [2] and in data set [10] were 568 s and 576 s, respectively.

As for `C[C@]12CC[C@@H]3c4ccc(O)cc4CC[C@H]3[C@@H]1CC[C@@H]2OC(=O)CCC(=O)N[C@@H](CCCNC(=N)N)C(=O)NCC(=O)N[C@@H](CC(=O)O)C(=O)N[C@@H](CO)C(=O)O` ({Succinyl(O17-estradiol)}-RGDS-OH), the Activity in data set [1] worked out at 3.01 mM; in data set [3] it was 3.18 mM; in data set [4], 0.12 g; in data set [5], 0.182 g; in data set [6], 20.37%; in data set [7], 53.78 mg. The Activity in data set [8] stood at 1.659 cm; in data set [9] it was 34.17 mg; in [11] it was 0.15 g; in [12], 59.34%; in data set [13], 0.063 g; in data set [14], 0.604%. Besides, in data set [15], the Activity was 1.537 g. Also, the Time in data set [2] is listed as 561 s; in [10] it was 575 s.

`C[C@]12CC[C@@H]3c4ccc(O)cc4CC[C@H]3[C@@H]1CC[C@@H]2O` [ESTRADIOL]: the Activity stood at 3.01 mM in data set [1]; 3.24 mM in data set [3]; 0.12 g in data set [4]; 0.173 g in data set [5]; 19.81% in data set [6]; 1.642 cm in [8]. Also, the Activity in data set [9] turned out to be 32.22 mg; in [11] it was 0.144 g; in [12], 57.28%; in [13], 0.108 g; in data set [14], 0.608%; in data set [15] it was 1.552 g. For the same molecule, the results for the Time in [2] and in data set [10] were 441 s and 417 s, respectively.
